# Test results as given in ChEMBL document CHEMBL1127698, “Matrix metalloproteinase inhibitors containing a (carboxyalkyl)amino zinc ligand: modification of the P1 and P2' residues” (J Med Chem, 1994).
# Molecular target: Stromelysin-1 (Homo sapiens, UniProt P08254)
# Experiment: Activity against human stromelysin (MMP-3).
# In short: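 Fluorogenic stromelysin assay: human enzyme 10 nM in pH 7.6 Tris buffer (200 mM NaCl, 5 mM CaCl2, 20 μM ZnSO4, 0.05% Brij 35). Inhibitors ran from 10 000 to 0.057 nM in 3-fold steps. Ki came from % inhibition vs log[inhibitor], with substrate far below Km.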
# Sequence of Stromelysin-1 (P08254 whole entry): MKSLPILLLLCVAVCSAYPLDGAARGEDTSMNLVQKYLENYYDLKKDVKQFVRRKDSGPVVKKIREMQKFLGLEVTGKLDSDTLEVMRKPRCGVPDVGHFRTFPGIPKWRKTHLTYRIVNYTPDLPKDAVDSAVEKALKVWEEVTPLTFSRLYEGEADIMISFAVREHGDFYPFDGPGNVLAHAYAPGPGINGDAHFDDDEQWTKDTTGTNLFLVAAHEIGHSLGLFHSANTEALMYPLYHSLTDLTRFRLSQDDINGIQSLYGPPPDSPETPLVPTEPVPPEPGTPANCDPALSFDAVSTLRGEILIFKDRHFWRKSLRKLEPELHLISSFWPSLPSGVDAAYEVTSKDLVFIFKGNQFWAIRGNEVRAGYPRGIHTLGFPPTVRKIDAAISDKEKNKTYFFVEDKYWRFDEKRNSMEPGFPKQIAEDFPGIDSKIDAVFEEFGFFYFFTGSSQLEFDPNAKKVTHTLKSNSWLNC
row,SMILES,IC50 [nM]
1,CNC(=O)CNC(=O)[C@H](CC(C)C)N[C@H](CCN1C(=O)c2cc3ccccc3cc2C1=O)C(=O)O,> 10000
2,CC(C)C[C@@H](N[C@H](CCN1C(=O)c2cc3ccccc3cc2C1=O)C(=O)O)C(=O)NC(C)c1ccccc1 (stereo partly drawn),4700
3,CNC(=O)[C@H](CCCN=C(N)N)NC(=O)[C@H](CC(C)C)N[C@H](CCN1C(=O)c2cc3ccccc3cc2C1=O)C(=O)O,481
4,CNC(=O)[C@H](Cc1ccccc1)NC(=O)[C@H](CC(C)C)N[C@H](CCN1Cc2cc3ccccc3cc2C1=O)C(=O)O,7880
5,CNC(=O)[C@H](Cc1ccccc1)NC(=O)[C@H](CC(C)C)N[C@H](CCN1C(=O)c2cccc3c(Br)ccc(c23)C1=O)C(=O)O,341
6,CC(C)C[C@H](N[C@H](CCN1C(=O)c2cc3ccccc3cc2C1=O)C(=O)O)C(=O)NCCc1ccccc1,> 10000
7,CNC(=O)[C@H](Cc1ccccc1)NC(=O)[C@H](CC(C)C)N[C@H](CCN1C(=O)c2cc3ccccc3nc2C1=O)C(=O)O,518
8,CC(C)C[C@H](N[C@H](CCN1C(=O)c2cc3ccccc3cc2C1=O)C(=O)O)C(=O)NC1CCCc2ccccc21 (stereo partly drawn),2470
9,CNC(=O)[C@H](CC(C)C)N[C@H](CCN1C(=O)c2cc3ccccc3cc2C1=O)C(=O)O,> 10000
10,CC(C)C[C@H](N[C@H](CCN1C(=O)c2cc3ccccc3cc2C1=O)C(=O)O)C(=O)NCc1ccc(C(=O)O)cc1,178
11,CNC(=O)[C@H](CC(C)C)NC(=O)[C@H](CC(C)C)N[C@H](CCN1C(=O)c2cc3ccccc3cc2C1=O)C(=O)O,1300
12,CC(C)C[C@H](N[C@H](CCN1C(=O)c2cc3ccccc3cc2C1=O)C(=O)O)C(=O)NCc1cccnc1,309
13,CC(C)C[C@H](NC(=O)[C@H](CC(C)C)N[C@H](CCN1C(=O)c2cc3ccccc3cc2C1=O)C(=O)O)C(=O)NCCN1CCOCC1,121
14,CC(C)C[C@H](N[C@H](CCN1C(=O)c2cc3ccccc3cc2C1=O)C(=O)O)C(=O)N(C)Cc1ccccc1,1160
15,CNC(=O)[C@H](Cc1ccccc1)NC(=O)[C@H](CC(C)C)N[C@H](CCNC(=O)c1ccc2ccccc2c1)C(=O)O,2340
16,CNC(=O)[C@H](Cc1ccccc1)NC(=O)[C@H](CC(C)C)N[C@H](CCN1C(=O)c2cc3ccccc3cc2C1=O)C(=O)O,91
17,CC(C)C[C@H](N[C@H](CCN1C(=O)c2cc3ccccc3cc2C1=O)C(=O)O)C(=O)NC(C)c1ccccc1 (stereo partly drawn),965
18,CC(C)C[C@H](N[C@H](CCN1C(=O)c2cc3ccccc3cc2C1=O)C(=O)O)C(=O)N1CCN(C)CC1,1890
19,CC(C)C[C@H](N[C@H](CCN1C(=O)c2cc3ccccc3cc2C1=O)C(=O)O)C(=O)N1CCc2ccccc2C1,2190

# Molecular target: Matrix metalloproteinase-9 (Homo sapiens, UniProt P14780)
# Sequence (P14780 whole entry): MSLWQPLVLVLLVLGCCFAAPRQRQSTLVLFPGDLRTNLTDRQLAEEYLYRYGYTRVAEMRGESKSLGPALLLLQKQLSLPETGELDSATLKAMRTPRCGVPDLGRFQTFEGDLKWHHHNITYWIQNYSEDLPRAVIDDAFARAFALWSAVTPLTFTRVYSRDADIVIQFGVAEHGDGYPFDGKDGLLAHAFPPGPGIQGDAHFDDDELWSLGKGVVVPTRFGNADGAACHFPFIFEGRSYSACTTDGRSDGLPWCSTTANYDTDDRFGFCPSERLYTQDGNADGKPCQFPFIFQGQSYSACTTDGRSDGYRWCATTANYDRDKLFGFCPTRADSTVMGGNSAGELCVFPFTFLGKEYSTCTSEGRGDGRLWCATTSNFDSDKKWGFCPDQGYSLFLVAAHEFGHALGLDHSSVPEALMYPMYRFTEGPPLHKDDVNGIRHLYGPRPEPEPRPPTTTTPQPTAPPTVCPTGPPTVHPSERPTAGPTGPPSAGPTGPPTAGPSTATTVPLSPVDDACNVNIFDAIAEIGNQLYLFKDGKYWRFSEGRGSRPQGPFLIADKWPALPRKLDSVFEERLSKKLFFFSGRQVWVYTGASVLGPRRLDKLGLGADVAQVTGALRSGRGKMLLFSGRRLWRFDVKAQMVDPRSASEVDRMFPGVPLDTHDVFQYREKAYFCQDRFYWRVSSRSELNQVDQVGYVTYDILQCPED
# Experiment: Activity against human gelatinase (MMP-9).
# In short: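 Human gelatinase at 1 nM in pH 7.6 Tris buffer (200 mM NaCl, 5 mM CaCl2, 20 μM ZnSO4, 0.05% Brij 35), with inhibitors at 3-fold dilutions from 10 000 to 0.057 nM. Ki came from % inhibition vs log concentration, with substrate far below Km.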
row,SMILES,IC50 [nM]
1,CNC(=O)CNC(=O)[C@H](CC(C)C)N[C@H](CCN1C(=O)c2cc3ccccc3cc2C1=O)C(=O)O,124
2,CC(C)C[C@@H](N[C@H](CCN1C(=O)c2cc3ccccc3cc2C1=O)C(=O)O)C(=O)NC(C)c1ccccc1 (stereo partly drawn),76
3,CNC(=O)[C@H](CCCN=C(N)N)NC(=O)[C@H](CC(C)C)N[C@H](CCN1C(=O)c2cc3ccccc3cc2C1=O)C(=O)O,27
4,CNC(=O)[C@H](Cc1ccccc1)NC(=O)[C@H](CC(C)C)N[C@H](CCN1Cc2cc3ccccc3cc2C1=O)C(=O)O,63
5,CNC(=O)[C@H](Cc1ccccc1)NC(=O)[C@H](CC(C)C)N[C@H](CCN1C(=O)c2cccc3c(Br)ccc(c23)C1=O)C(=O)O,28
6,CC(C)C[C@H](N[C@H](CCN1C(=O)c2cc3ccccc3cc2C1=O)C(=O)O)C(=O)NCCc1ccccc1,35
7,CNC(=O)[C@H](Cc1ccccc1)NC(=O)[C@H](CC(C)C)N[C@H](CCN1C(=O)c2cc3ccccc3nc2C1=O)C(=O)O,7.5
8,CC(C)C[C@H](N[C@H](CCN1C(=O)c2cc3ccccc3cc2C1=O)C(=O)O)C(=O)NC1CCCc2ccccc21 (stereo partly drawn),75
9,CNC(=O)[C@H](CC(C)C)N[C@H](CCN1C(=O)c2cc3ccccc3cc2C1=O)C(=O)O,706
10,CC(C)C[C@H](N[C@H](CCN1C(=O)c2cc3ccccc3cc2C1=O)C(=O)O)C(=O)NCc1ccc(C(=O)O)cc1,74
11,CNC(=O)[C@H](CC(C)C)NC(=O)[C@H](CC(C)C)N[C@H](CCN1C(=O)c2cc3ccccc3cc2C1=O)C(=O)O,11
12,CC(C)C[C@H](N[C@H](CCN1C(=O)c2cc3ccccc3cc2C1=O)C(=O)O)C(=O)NCc1cccnc1,36
13,CC(C)C[C@H](NC(=O)[C@H](CC(C)C)N[C@H](CCN1C(=O)c2cc3ccccc3cc2C1=O)C(=O)O)C(=O)NCCN1CCOCC1,13
14,CC(C)C[C@H](N[C@H](CCN1C(=O)c2cc3ccccc3cc2C1=O)C(=O)O)C(=O)N(C)Cc1ccccc1,57
15,CNC(=O)[C@H](Cc1ccccc1)NC(=O)[C@H](CC(C)C)N[C@H](CCNC(=O)c1ccc2ccccc2c1)C(=O)O,49
16,CNC(=O)[C@H](Cc1ccccc1)NC(=O)[C@H](CC(C)C)N[C@H](CCN1C(=O)c2cc3ccccc3cc2C1=O)C(=O)O,5
17,CC(C)C[C@H](N[C@H](CCN1C(=O)c2cc3ccccc3cc2C1=O)C(=O)O)C(=O)NC(C)c1ccccc1 (stereo partly drawn),12
18,CC(C)C[C@H](N[C@H](CCN1C(=O)c2cc3ccccc3cc2C1=O)C(=O)O)C(=O)N1CCN(C)CC1,70
19,CC(C)C[C@H](N[C@H](CCN1C(=O)c2cc3ccccc3cc2C1=O)C(=O)O)C(=O)N1CCc2ccccc2C1,88

# Test system: not listed separately
# Experiment: Half-life period for the activity is tested at pH 6.8
# Assay type: ADME
# In short: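 Inhibitor at 20 μM in 20 mM sodium phosphate, pH 6.8, held at 30 °C. Aliquots were injected every 3 h over 24 h onto C18 reverse-phase HPLC with a 5–60% acetonitrile gradient containing 0.1% TFA.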
row,SMILES,half-life [h]
1,CNC(=O)[C@H](Cc1ccccc1)NC(=O)[C@H](CC(C)C)N[C@H](CCN1Cc2cc3ccccc3cc2C1=O)C(=O)O,> 100
2,CNC(=O)[C@H](Cc1ccccc1)NC(=O)[C@H](CC(C)C)N[C@H](CCN1C(=O)c2cc3ccccc3nc2C1=O)C(=O)O,1.7
3,CNC(=O)[C@H](CC(C)C)NC(=O)[C@H](CC(C)C)N[C@H](CCN1C(=O)c2cc3ccccc3cc2C1=O)C(=O)O,27
4,CC(C)C[C@H](NC(=O)[C@H](CC(C)C)N[C@H](CCN1C(=O)c2cc3ccccc3cc2C1=O)C(=O)O)C(=O)NCCN1CCOCC1,37
5,CNC(=O)[C@H](Cc1ccccc1)NC(=O)[C@H](CC(C)C)N[C@H](CCNC(=O)c1ccc2ccccc2c1)C(=O)O,> 100
6,CNC(=O)[C@H](Cc1ccccc1)NC(=O)[C@H](CC(C)C)N[C@H](CCN1C(=O)c2cc3ccccc3cc2C1=O)C(=O)O,29

# Molecular target: T1, Interstitial collagenase (Homo sapiens, UniProt P03956)
# T1 sequence (P03956 whole entry): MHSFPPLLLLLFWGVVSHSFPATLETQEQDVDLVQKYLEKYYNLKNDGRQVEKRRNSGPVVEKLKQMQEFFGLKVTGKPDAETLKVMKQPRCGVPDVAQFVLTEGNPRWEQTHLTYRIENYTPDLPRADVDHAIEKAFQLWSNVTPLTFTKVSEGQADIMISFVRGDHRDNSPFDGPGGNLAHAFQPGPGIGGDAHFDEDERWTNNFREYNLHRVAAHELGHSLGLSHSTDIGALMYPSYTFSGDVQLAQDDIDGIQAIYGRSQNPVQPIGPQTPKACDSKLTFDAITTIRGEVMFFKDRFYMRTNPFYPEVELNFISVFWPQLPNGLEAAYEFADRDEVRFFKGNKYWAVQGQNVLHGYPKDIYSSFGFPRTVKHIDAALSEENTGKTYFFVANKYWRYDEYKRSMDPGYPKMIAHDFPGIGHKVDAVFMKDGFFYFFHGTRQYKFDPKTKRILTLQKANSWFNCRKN
# Experiment: Activity against human collagenase (MMP-1).
row,SMILES,IC50 [nM]
1,CNC(=O)CNC(=O)[C@H](CC(C)C)N[C@H](CCN1C(=O)c2cc3ccccc3cc2C1=O)C(=O)O,370
2,CC(C)C[C@@H](N[C@H](CCN1C(=O)c2cc3ccccc3cc2C1=O)C(=O)O)C(=O)NC(C)c1ccccc1 (stereo partly drawn),74
3,CNC(=O)[C@H](CCCN=C(N)N)NC(=O)[C@H](CC(C)C)N[C@H](CCN1C(=O)c2cc3ccccc3cc2C1=O)C(=O)O,152
4,CNC(=O)[C@H](Cc1ccccc1)NC(=O)[C@H](CC(C)C)N[C@H](CCN1Cc2cc3ccccc3cc2C1=O)C(=O)O,211
5,CNC(=O)[C@H](Cc1ccccc1)NC(=O)[C@H](CC(C)C)N[C@H](CCN1C(=O)c2cccc3c(Br)ccc(c23)C1=O)C(=O)O,190
6,CC(C)C[C@H](N[C@H](CCN1C(=O)c2cc3ccccc3cc2C1=O)C(=O)O)C(=O)NCCc1ccccc1,160
7,CNC(=O)[C@H](Cc1ccccc1)NC(=O)[C@H](CC(C)C)N[C@H](CCN1C(=O)c2cc3ccccc3nc2C1=O)C(=O)O,22
8,CC(C)C[C@H](N[C@H](CCN1C(=O)c2cc3ccccc3cc2C1=O)C(=O)O)C(=O)NC1CCCc2ccccc21 (stereo partly drawn),108
9,CNC(=O)[C@H](CC(C)C)N[C@H](CCN1C(=O)c2cc3ccccc3cc2C1=O)C(=O)O,490
10,CC(C)C[C@H](N[C@H](CCN1C(=O)c2cc3ccccc3cc2C1=O)C(=O)O)C(=O)NCc1ccc(C(=O)O)cc1,56
11,CNC(=O)[C@H](CC(C)C)NC(=O)[C@H](CC(C)C)N[C@H](CCN1C(=O)c2cc3ccccc3cc2C1=O)C(=O)O,49
12,CC(C)C[C@H](N[C@H](CCN1C(=O)c2cc3ccccc3cc2C1=O)C(=O)O)C(=O)NCc1cccnc1,139
13,CC(C)C[C@H](NC(=O)[C@H](CC(C)C)N[C@H](CCN1C(=O)c2cc3ccccc3cc2C1=O)C(=O)O)C(=O)NCCN1CCOCC1,44
14,CC(C)C[C@H](N[C@H](CCN1C(=O)c2cc3ccccc3cc2C1=O)C(=O)O)C(=O)N(C)Cc1ccccc1,37
15,CNC(=O)[C@H](Cc1ccccc1)NC(=O)[C@H](CC(C)C)N[C@H](CCNC(=O)c1ccc2ccccc2c1)C(=O)O,488
16,CNC(=O)[C@H](Cc1ccccc1)NC(=O)[C@H](CC(C)C)N[C@H](CCN1C(=O)c2cc3ccccc3cc2C1=O)C(=O)O,20
17,CC(C)C[C@H](N[C@H](CCN1C(=O)c2cc3ccccc3cc2C1=O)C(=O)O)C(=O)NC(C)c1ccccc1 (stereo partly drawn),51
18,CC(C)C[C@H](N[C@H](CCN1C(=O)c2cc3ccccc3cc2C1=O)C(=O)O)C(=O)N1CCN(C)CC1,54
19,CC(C)C[C@H](N[C@H](CCN1C(=O)c2cc3ccccc3cc2C1=O)C(=O)O)C(=O)N1CCc2ccccc2C1,84
